Reference: paper PMC7610487 (Nature chemical biology, 2020)

System: zebrafish embryos
Experiment: Effects of the fluorogens on zebrafish embryogenesis
Format: in vivo
Outline: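 Wild-type AB zebrafish embryos were raised at 28°C and staged as hours postfertilization. Fluorogen exposure started at 50% epiboly, either as a 1 h pulse or continuously overnight to 24 hpf. At 48 hpf, embryos were examined by brightfield microscopy and scored into three classes: no defect, axis defects, or dead.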

[1] = 5 μM fluorogen during 1 hour at 50% epiboly
[2] = 5 μM fluorogen overnight from 50% epiboly to 24 hpf

Compound	effects on embryos scored at 48 hpf [1]	effects on embryos scored at 48 hpf [2]
Cc1cc(C=C2SC(=S)NC2=O)ccc1O [HMBR, 4-hydroxy-3-methylbenzylidene rhodanine]	No deleterious effects	No deleterious effects
COc1cc(C=C2SC(=S)NC2=O)cc(OC)c1O [HBR-3,5DOM, 4-hydroxy-3,5-dimethoxybenzylidene rhodanine]	No deleterious effects	No deleterious effects
